# High-throughput results as filed in PubChem BioAssay.
# The sample as a whole holds a higher share of hits than the screen did.
# IDH1 R132H inh: inhibitors of IDH1 R132H reductase, primary screen, biochemical, plate reader, single point; Isocitrate dehydrogenase [NADP] cytoplasmic (Homo sapiens), O75874; diaphorase/resazurin fluorescence, 60 min; inhibition, % at 10 µM; 70,000 compounds, 0.18% hits; AID 624101, 2012; in the data active means inhibition above about 34%; inconclusive means no clear call, values can overlap the other calls; inactive means below about 11%;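 further: 0% = DMSO and 100% = no enzyme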
# T cruzi growth-1: T. cruzi intracellular proliferation inhibitors, primary screen, cell-based, beta-gal Tulahuen parasites, NIH3T3 host, luminescence | T. cruzi beta-gal in NIH3T3, GalScreen luminescence, 90 h | inhibition, % at 8.34 µM | 77,000 compounds, 5.9% hits | AID 624255, 2012;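 active means mean inhibition above about 93%, with at least 55% of replicates each passing it, limit read from the data, passing the limit was not always enough; inconclusive means only one of those two conditions holds; inactive means neither condition holds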
# GASC1 inh: inhibitors of GASC-1 (KDM4C) histone demethylase, primary screen, biochemical, single concentration HTS | Lysine-specific demethylase 4C (Homo sapiens), Q9H3R0 | 96,000 compounds, 0.15% hits | GST-KDM4C 2-372, H3K9me3 peptide, LANCE TR-FRET | AID 720574, 2013 | inhibition, % at 12.5 µM;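 active means mean replicate inhibition above about 25%, with at least 55% of replicates also reaching it, limit read from the data, passing the limit was not always enough; inconclusive means only one of those two conditions met; inactive means neither condition met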
# Target sequence (Q9H3R0 2-372 limits assumed): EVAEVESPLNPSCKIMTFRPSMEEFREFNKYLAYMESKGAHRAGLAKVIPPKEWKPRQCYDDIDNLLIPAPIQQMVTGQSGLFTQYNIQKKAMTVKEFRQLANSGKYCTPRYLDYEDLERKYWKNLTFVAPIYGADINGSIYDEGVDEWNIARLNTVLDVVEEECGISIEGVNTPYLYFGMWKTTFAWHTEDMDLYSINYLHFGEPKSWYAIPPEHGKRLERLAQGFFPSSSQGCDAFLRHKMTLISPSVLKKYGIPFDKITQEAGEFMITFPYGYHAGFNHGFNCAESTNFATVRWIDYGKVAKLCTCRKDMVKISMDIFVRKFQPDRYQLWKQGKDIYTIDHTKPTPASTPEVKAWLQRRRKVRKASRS
#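 Test system – GST-tagged GASC-1 (JMJD2C) catalytic fragment, aa 2-372 · Medium – HEPES buffer, pH 7.5, plus ascorbate · Reagent – H3K9me3 peptide with Fe(II)/2OG · Compound – one test concentration per compound · Timing – 30 min reaction, 60 min detection, RT · Technique – TR-FRET with Eu antibody and ULight streptavidin, EDTA stop · Read-out basis – inhibition from TR-FRET ratio decrease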
# T cruzi growth-2: T. cruzi intracellular proliferation inhibitors, confirmation, cell-based, NIH3T3 host, beta-gal parasite, luminescence, cherry-pick; AID 651739, 2012; inhibition, % at 8.35 µM; 5,600 compounds, 72% hits; shares compounds with T cruzi growth-1; T. cruzi beta-gal in NIH3T3, GalScreen luminescence, 90 h;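 active means mean replicate inhibition above about 95% and at least 55% of replicates individually reaching it, limit read from the data; inconclusive means only one of the two criteria is met; inactive means neither criterion is met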
# T cruzi growth-3: inhibitors of intracellular T. cruzi replication, confirmation, NIH3T3 host cells, beta-gal parasites, cherry-pick, set 2 | T. cruzi beta-gal in NIH3T3, GalScreen luminescence, 90 h | shares compounds with T cruzi growth-1 | 5,600 compounds, 21% hits | inhibition, % at 2.09 µM | AID 651740, 2012;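 active means mean inhibition above about 95%, with at least 55% of replicates also reaching it, limit read from the data; inconclusive means meets just one of the two conditions; inactive means meets neither condition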;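 further: plate controls were neutral control median for no effect and positive control median for full effect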
# NIH3T3 tox: cytotoxicity in mouse NIH/3T3 fibroblasts, confirmation, cytotoxicity control for T. cruzi proliferation inhibitor project, cell-based, cherry-pick, single point; shares compounds with T cruzi growth-1; NIH/3T3 viability, CellTiter-Glo ATP luminescence, 90 h; cytotoxicity (signal decrease), % at 8.35 µM; 5,600 compounds, 14% hits; AID 651742, 2012;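 active means mean signal decrease across replicates above about 35% based on untreated-well scatter, with enough replicates individually passing, limit read from the data; inconclusive means no rule stated though some were filed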;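 further: 0% = median of neutral control wells and 100% = median of positive control wells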
# NIH3T3 tox 2: NIH/3T3 fibroblast cytotoxicity, confirmation, cytotoxicity control, cell-based, cherry-pick, single point, set 2; shares compounds with T cruzi growth-1; NIH/3T3 viability, CellTiter-Glo ATP luminescence, 90 h; inhibition, % at 24.9 µM; 5,600 compounds, 56% hits;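 active means mean loss of cell viability signal at or above a set limit, and enough replicates individually reaching it; inconclusive means meets only the mean limit or only the replicate share; inactive means meets neither condition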;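 further: 0% = median of neutral control wells and 100% = median of positive control wells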
# Starred values were filed as active, the others as inactive; ? = inconclusive; . = not tested or not shown.
SMILES,IDH1 R132H inh,T cruzi growth-1,GASC1 inh,T cruzi growth-2,T cruzi growth-3,NIH3T3 tox,NIH3T3 tox 2
C[C@@H]1CN([C@H](C)CO)C(=O)c2cc(NS(=O)(=O)c3cccs3)ccc2O[C@@H](C)CCCCO[C@H]1CN(C)Cc1ccc(C(=O)O)cc1,4,.,1,.,.,.,.
CNC[C@H]1Oc2c(NC(=O)Nc3ccccc3)cccc2C(=O)N([C@H](C)CO)C[C@@H]1C,3,-5,1,.,.,.,.
C[C@H](CO)N1C[C@H](C)[C@@H](CN(C)C(=O)NC2CCCC2)Oc2cc(C#Cc3ccc(F)cc3)ccc2S1(=O)=O,0,60,0,.,.,.,.
C[C@H](CO)N1C[C@H](C)[C@@H](CN(C)Cc2ccccc2)Oc2cc(-c3cncnc3)ccc2S1(=O)=O,-1,113*,1,92,?,38*,70*
C[C@@H]1CN([C@H](C)CO)C(=O)c2cc(C#CC3CCCC3)cnc2O[C@H]1CN(C)S(=O)(=O)c1cccc(F)c1,.,?,0,104*,80,32,77*
N#Cc1cccc(-c2ccc([C@@H]3[C@@H](CO)N4CCCCN(C(=O)Nc5cccc(F)c5)C[C@@H]34)cc2)c1,.,104*,0,110*,72,28,87*
COc1cccc(C#Cc2ccc([C@H]3[C@@H](CO)N(C(=O)C4CC4)[C@H]3C#N)cc2)c1,0,98*,-4,103*,113*,6,18
COc1cccc(N(CC(=O)Nc2ccc(Br)cc2F)S(C)(=O)=O)c1,0,.,.,.,.,.,.
C[C@@H]1CCCCO[C@@H](CN(C)Cc2ccc(C(F)(F)F)cc2)[C@H](C)CN([C@H](C)CO)C(=O)c2cc(NC(=O)Nc3cccc4ccccc34)ccc2O1,-3,?,-2,105*,115*,30,14
COc1cccc(-c2ccc3c(c2)O[C@@H](CN(C)C(=O)c2ccccc2F)[C@H](C)CN([C@@H](C)CO)S3(=O)=O)c1,0,.,0,.,.,.,.
Cc1ccccc1S(=O)(=O)N(C)C[C@@H]1OCc2cn(nn2)CCCC(=O)N([C@@H](C)CO)C[C@@H]1C,-1,-13,-1,.,.,.,.
COc1ccc(S(=O)(=O)Nc2ccc3c(c2)C(=O)N([C@H](C)CO)C[C@H](C)[C@H](CN(C)S(=O)(=O)c2ccc(F)cc2)OCCCC[C@@H](C)O3)cc1,0,-2,-1,.,.,.,.
CCC1(C)Cc2c(sc3nc(SC)nc(SCC(=O)Nc4ccc(C)cc4)c23)CO1 (stereo unspecified),0,.,.,.,.,.,.
CCCC#Cc1ccc2c(c1)O[C@H](CN(C)C(=O)Nc1ccc(OC)cc1)[C@@H](C)CN([C@@H](C)CO)S2(=O)=O,-4,113*,0,112*,71,28,-15
C[C@@H]1CCCCO[C@H](CN(C)C(=O)c2ccccc2)[C@H](C)CN([C@@H](C)CO)C(=O)c2cc(NC(=O)CCCCCC(=O)Nc3ccccc3N)ccc2O1,.,99*,1,107*,103*,5,2
O=C(CCCCCCC(=O)N/N=C/c1ccc(-n2ccnc2)cc1)NO,0,.,.,.,.,.,.
